Experimental data: ChEMBL document CHEMBL3864165, “Design, synthesis, and AChE inhibitory activity of new benzothiazole-piperazines” (Bioorg Med Chem Lett, 2016)

How the values were obtained:
Acetylcholinesterase [1] = target: T1, Acetylcholinesterase (Electrophorus electricus, UniProt O42275); assay: Inhibition of electric eel AChE preincubated for 15 mins followed by acetylthiocholine iodide substrate addition measured for 5 mins by Ellman's spectrophotometric method
[2] = target: Acetylcholinesterase (Electrophorus electricus) (UniProt O42275); assay: Inhibition of electric eel AChE at 10^-6 M preincubated for 15 mins followed by acetylthiocholine iodide substrate addition measured for 5 mins by Ellman's spectrophotometric method relative to control
[3] = target: Acetylcholinesterase (Electrophorus electricus) (UniProt O42275); assay: Inhibition of electric eel AChE at 10^-7 M preincubated for 15 mins followed by acetylthiocholine iodide substrate addition measured for 5 mins by Ellman's spectrophotometric method relative to control
Salmonella typhimurium [4] = assay: Genotoxicity in Salmonella typhimurium TA100 assessed as increase in number of revertants at 1.25 mg/ml in presence of aroclor-1254-induced Sprague-Dawley rat liver S9 fraction by Ames-MPF assay relative to control; type: toxicity, organism-based; settings: salmonella enterica subsp. enterica serovar typhimurium
Method in brief: (§1)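 Ames MPF microplate fluctuation format, run with and without S9 metabolic activation. The read-out is the count of positive (revertant) wells. A run is accepted only when positive controls give more than 25 positive wells and negative controls give fewer than eight.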

[5] = target: Acetylcholinesterase (Electrophorus electricus) (UniProt O42275); assay: Inhibition of electric eel AChE at 10^-3 M preincubated for 15 mins followed by acetylthiocholine iodide substrate addition measured for 5 mins by Ellman's spectrophotometric method relative to control
Salmonella typhimurium [6] = assay: Genotoxicity in Salmonella typhimurium TA98 assessed as increase in number of revertants at 0.625 mg/ml in absence of aroclor-1254-induced Sprague-Dawley rat liver S9 fraction by Ames-MPF assay relative to control; type: toxicity, organism-based; settings: salmonella enterica subsp. enterica serovar typhimurium; method in brief: as §1
Salmonella typhimurium [7] = assay: Genotoxicity in Salmonella typhimurium TA98 assessed as increase in number of revertants at 2.5 mg/ml in absence of aroclor-1254-induced Sprague-Dawley rat liver S9 fraction by Ames-MPF assay relative to control; type: toxicity, organism-based; settings: salmonella enterica subsp. enterica serovar typhimurium; method in brief: as §1
Salmonella typhimurium [8] = assay: Genotoxicity in Salmonella typhimurium TA100 assessed as increase in number of revertants at 5 mg/ml in absence of aroclor-1254-induced Sprague-Dawley rat liver S9 fraction by Ames-MPF assay relative to control; type: toxicity, organism-based; settings: salmonella enterica subsp. enterica serovar typhimurium; method in brief: as §1
Salmonella typhimurium [9] = assay: Genotoxicity in Salmonella typhimurium TA98 assessed as increase in number of revertants at 0.3125 mg/ml in presence of aroclor-1254-induced Sprague-Dawley rat liver S9 fraction by Ames-MPF assay relative to control; type: toxicity, organism-based; settings: salmonella enterica subsp. enterica serovar typhimurium; method in brief: as §1
[10] = Ratio of compound IC50 to donepezil IC50 for mouse NIH/3T3 cells; type: ADME, cell-based; settings: read-out: Ratio IC50
[11] = target: Acetylcholinesterase (Electrophorus electricus) (UniProt O42275); assay: Inhibition of electric eel AChE at 10^-4 M preincubated for 15 mins followed by acetylthiocholine iodide substrate addition measured for 5 mins by Ellman's spectrophotometric method relative to control
Salmonella typhimurium [12] = assay: Genotoxicity in Salmonella typhimurium TA98 assessed as increase in number of revertants at 0.156 mg/ml in absence of aroclor-1254-induced Sprague-Dawley rat liver S9 fraction by Ames-MPF assay relative to control; type: toxicity, organism-based; settings: salmonella enterica subsp. enterica serovar typhimurium; method in brief: as §1
Salmonella typhimurium [13] = assay: Genotoxicity in Salmonella typhimurium TA100 assessed as increase in number of revertants at 0.625 mg/ml in absence of aroclor-1254-induced Sprague-Dawley rat liver S9 fraction by Ames-MPF assay relative to control; type: toxicity, organism-based; settings: salmonella enterica subsp. enterica serovar typhimurium; method in brief: as §1
Salmonella typhimurium [14] = assay: Genotoxicity in Salmonella typhimurium TA100 assessed as increase in number of revertants at 0.625 mg/ml in presence of aroclor-1254-induced Sprague-Dawley rat liver S9 fraction by Ames-MPF assay relative to control; type: toxicity, organism-based; settings: salmonella enterica subsp. enterica serovar typhimurium; method in brief: as §1
Salmonella typhimurium [15] = assay: Genotoxicity in Salmonella typhimurium TA100 assessed as increase in number of revertants at 2.5 mg/ml in absence of aroclor-1254-induced Sprague-Dawley rat liver S9 fraction by Ames-MPF assay relative to control; type: toxicity, organism-based; settings: salmonella enterica subsp. enterica serovar typhimurium; method in brief: as §1
Salmonella typhimurium [16] = assay: Genotoxicity in Salmonella typhimurium TA98 assessed as increase in number of revertants at 5 mg/ml in presence of aroclor-1254-induced Sprague-Dawley rat liver S9 fraction by Ames-MPF assay relative to control; type: toxicity, organism-based; settings: salmonella enterica subsp. enterica serovar typhimurium; method in brief: as §1
Salmonella typhimurium [17] = assay: Genotoxicity in Salmonella typhimurium TA98 assessed as increase in number of revertants at 2.5 mg/ml in presence of aroclor-1254-induced Sprague-Dawley rat liver S9 fraction by Ames-MPF assay relative to control; type: toxicity, organism-based; settings: salmonella enterica subsp. enterica serovar typhimurium; method in brief: as §1
Salmonella typhimurium [18] = assay: Genotoxicity in Salmonella typhimurium TA98 assessed as increase in number of revertants at 1.25 mg/ml in absence of aroclor-1254-induced Sprague-Dawley rat liver S9 fraction by Ames-MPF assay relative to control; type: toxicity, organism-based; settings: salmonella enterica subsp. enterica serovar typhimurium; method in brief: as §1
Salmonella typhimurium [19] = assay: Genotoxicity in Salmonella typhimurium TA100 assessed as increase in number of revertants at 2.5 mg/ml in presence of aroclor-1254-induced Sprague-Dawley rat liver S9 fraction by Ames-MPF assay relative to control; type: toxicity, organism-based; settings: salmonella enterica subsp. enterica serovar typhimurium; method in brief: as §1
Salmonella typhimurium [20] = assay: Genotoxicity in Salmonella typhimurium TA100 assessed as increase in number of revertants at 1.25 mg/ml in absence of aroclor-1254-induced Sprague-Dawley rat liver S9 fraction by Ames-MPF assay relative to control; type: toxicity, organism-based; settings: salmonella enterica subsp. enterica serovar typhimurium; method in brief: as §1
Salmonella typhimurium [21] = assay: Genotoxicity in Salmonella typhimurium TA100 assessed as increase in number of revertants at 0.156 mg/ml in absence of aroclor-1254-induced Sprague-Dawley rat liver S9 fraction by Ames-MPF assay relative to control; type: toxicity, organism-based; settings: salmonella enterica subsp. enterica serovar typhimurium; method in brief: as §1
Acetylcholinesterase [22] = target: T1, Acetylcholinesterase; assay: Mixed-type inhibition of electric eel AChE preincubated for 15 mins followed by acetylthiocholine iodide substrate addition measured for 5 mins by Lineweaver-Burk plot analysis
Method in brief: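 Substrate-velocity curves recorded with and without inhibitor, with initial velocities measured at acetylthiocholine (ATC) concentrations from 600 µM down to 18.75 µM. Data analysed as 1/V plots. Ki taken as the x-axis intercept of a secondary plot of 1/V versus inhibitor concentration.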

Salmonella typhimurium [23] = assay: Genotoxicity in Salmonella typhimurium TA98 assessed as increase in number of revertants at 1.25 mg/ml in presence of aroclor-1254-induced Sprague-Dawley rat liver S9 fraction by Ames-MPF assay relative to control; type: toxicity, organism-based; settings: salmonella enterica subsp. enterica serovar typhimurium; method in brief: as §1
Salmonella typhimurium [24] = assay: Genotoxicity in Salmonella typhimurium TA98 assessed as increase in number of revertants at 5 mg/ml in absence of aroclor-1254-induced Sprague-Dawley rat liver S9 fraction by Ames-MPF assay relative to control; type: toxicity, organism-based; settings: salmonella enterica subsp. enterica serovar typhimurium; method in brief: as §1
Salmonella typhimurium [25] = assay: Genotoxicity in Salmonella typhimurium TA98 assessed as increase in number of revertants at 0.3125 mg/ml in absence of aroclor-1254-induced Sprague-Dawley rat liver S9 fraction by Ames-MPF assay relative to control; type: toxicity, organism-based; settings: salmonella enterica subsp. enterica serovar typhimurium; method in brief: as §1
Salmonella typhimurium [26] = assay: Genotoxicity in Salmonella typhimurium TA100 assessed as increase in number of revertants at 0.3125 mg/ml in absence of aroclor-1254-induced Sprague-Dawley rat liver S9 fraction by Ames-MPF assay relative to control; type: toxicity, organism-based; settings: salmonella enterica subsp. enterica serovar typhimurium; method in brief: as §1
Salmonella typhimurium [27] = assay: Genotoxicity in Salmonella typhimurium TA100 assessed as increase in number of revertants at 0.156 mg/ml in presence of aroclor-1254-induced Sprague-Dawley rat liver S9 fraction by Ames-MPF assay relative to control; type: toxicity, organism-based; settings: salmonella enterica subsp. enterica serovar typhimurium; method in brief: as §1
[28] = Cytotoxicity against mouse NIH/3T3 cells after 24 hrs by MTT assay; settings: NIH/3T3 cells
Salmonella typhimurium [29] = assay: Genotoxicity in Salmonella typhimurium TA100 assessed as increase in number of revertants at 0.3125 mg/ml in presence of aroclor-1254-induced Sprague-Dawley rat liver S9 fraction by Ames-MPF assay relative to control; type: toxicity, organism-based; settings: salmonella enterica subsp. enterica serovar typhimurium; method in brief: as §1
Salmonella typhimurium [30] = assay: Genotoxicity in Salmonella typhimurium TA98 assessed as increase in number of revertants at 0.625 mg/ml in presence of aroclor-1254-induced Sprague-Dawley rat liver S9 fraction by Ames-MPF assay relative to control; type: toxicity, organism-based; settings: salmonella enterica subsp. enterica serovar typhimurium; method in brief: as §1
Salmonella typhimurium [31] = assay: Genotoxicity in Salmonella typhimurium TA98 assessed as increase in number of revertants at 0.156 mg/ml in presence of aroclor-1254-induced Sprague-Dawley rat liver S9 fraction by Ames-MPF assay relative to control; type: toxicity, organism-based; settings: salmonella enterica subsp. enterica serovar typhimurium; method in brief: as §1
Salmonella typhimurium [32] = assay: Genotoxicity in Salmonella typhimurium TA100 assessed as increase in number of revertants at 5 mg/ml in presence of aroclor-1254-induced Sprague-Dawley rat liver S9 fraction by Ames-MPF assay relative to control; type: toxicity, organism-based; settings: salmonella enterica subsp. enterica serovar typhimurium; method in brief: as §1

Sequence of Acetylcholinesterase (Electrophorus electricus) (O42275 24-633 limits assumed): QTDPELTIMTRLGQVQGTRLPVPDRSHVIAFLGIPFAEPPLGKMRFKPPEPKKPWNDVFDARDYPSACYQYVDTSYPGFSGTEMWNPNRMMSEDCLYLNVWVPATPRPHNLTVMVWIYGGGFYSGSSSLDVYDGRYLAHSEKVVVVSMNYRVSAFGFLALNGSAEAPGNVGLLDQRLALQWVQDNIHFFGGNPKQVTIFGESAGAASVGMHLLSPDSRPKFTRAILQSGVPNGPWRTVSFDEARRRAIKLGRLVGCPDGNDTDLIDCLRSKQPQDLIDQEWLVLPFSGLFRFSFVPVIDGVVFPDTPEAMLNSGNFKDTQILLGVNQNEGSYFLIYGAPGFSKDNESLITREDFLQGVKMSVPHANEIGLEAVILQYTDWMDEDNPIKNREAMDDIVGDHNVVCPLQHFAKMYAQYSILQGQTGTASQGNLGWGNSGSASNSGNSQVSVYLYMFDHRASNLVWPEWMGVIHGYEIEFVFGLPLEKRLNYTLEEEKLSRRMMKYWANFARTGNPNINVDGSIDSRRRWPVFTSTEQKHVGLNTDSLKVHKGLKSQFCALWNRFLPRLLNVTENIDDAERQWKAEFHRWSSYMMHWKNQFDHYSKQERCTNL
T1 sequence (O42275 whole entry): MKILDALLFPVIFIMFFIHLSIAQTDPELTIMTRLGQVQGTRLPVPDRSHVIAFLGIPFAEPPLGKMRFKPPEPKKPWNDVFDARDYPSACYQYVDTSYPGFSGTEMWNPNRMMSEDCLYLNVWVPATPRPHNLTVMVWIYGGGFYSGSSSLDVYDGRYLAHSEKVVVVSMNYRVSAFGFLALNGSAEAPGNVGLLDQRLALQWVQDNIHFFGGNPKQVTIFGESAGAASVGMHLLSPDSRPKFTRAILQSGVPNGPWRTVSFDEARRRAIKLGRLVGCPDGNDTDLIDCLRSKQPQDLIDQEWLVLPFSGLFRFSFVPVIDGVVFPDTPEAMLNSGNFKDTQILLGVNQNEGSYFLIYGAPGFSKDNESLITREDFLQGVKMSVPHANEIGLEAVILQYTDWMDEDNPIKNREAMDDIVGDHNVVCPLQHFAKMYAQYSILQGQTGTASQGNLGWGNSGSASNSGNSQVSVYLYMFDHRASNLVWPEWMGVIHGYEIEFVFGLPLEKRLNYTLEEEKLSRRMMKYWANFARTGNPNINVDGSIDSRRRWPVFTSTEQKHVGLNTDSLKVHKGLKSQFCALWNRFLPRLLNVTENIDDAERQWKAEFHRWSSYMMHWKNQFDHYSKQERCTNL

COc1cc2nc(NC(=O)CN3CCN(Cc4ccc(F)cc4)CC3)sc2cc1OC
IC50 (Acetylcholinesterase [1]): 175 nM | inhibition [2]: > 50%

COc1cc2nc(NC(=O)CN3CCN(Cc4ccc(Cl)cc4)CC3)sc2cc1OC
IC50 (Acetylcholinesterase [1]): 130 nM | inhibition [2]: > 50%

COc1ccc2nc(NC(=O)CN3CCN(CCN(C)C)CC3)sc2c1
IC50 (Acetylcholinesterase [1]): 94.6 nM | inhibition [2]: > 50% | inhibition [3]: > 50%

COc1ccc(CN2CCN(CC(=O)Nc3nc4ccc(OC)cc4s3)CC2)cc1
IC50 (Acetylcholinesterase [1]): 396 nM | inhibition [2]: > 50%

COc1ccc2nc(NC(=O)CN3CCN(Cc4ccc(F)cc4)CC3)sc2c1
IC50 (Acetylcholinesterase [1]): 244 nM | inhibition [2]: > 50%

COc1cc2nc(NC(=O)CN3CCN(CCN(C)C)CC3)sc2cc1OC
fold change (FC) (Salmonella typhimurium [4]): 1.09 | inhibition [5]: > 95% | fold change (FC) (Salmonella typhimurium [6]): 1.03 | fold change (FC) (Salmonella typhimurium [7]): 0.33 | fold change (FC) (Salmonella typhimurium [8]): 0 | fold change (FC) (Salmonella typhimurium [9]): 0.65 | selectivity ratio [10]: 3 | inhibition [11]: 90% | fold change (FC) (Salmonella typhimurium [12]): 0.87 | fold change (FC) (Salmonella typhimurium [13]): 0.27 | fold change (FC) (Salmonella typhimurium [14]): 0.55 | fold change (FC) (Salmonella typhimurium [15]): 0 | fold change (FC) (Salmonella typhimurium [16]): 0 | IC50 (Acetylcholinesterase [1]): 46.2 nM | fold change (FC) (Salmonella typhimurium [17]): 0 | fold change (FC) (Salmonella typhimurium [18]): 0.33 | fold change (FC) (Salmonella typhimurium [19]): 0.55 | fold change (FC) (Salmonella typhimurium [20]): 0.27 | fold change (FC) (Salmonella typhimurium [21]): 0.66 | inhibition [2]: > 50% | Ki (Acetylcholinesterase [22]): 110 nM | fold change (FC) (Salmonella typhimurium [23]): 0.43 | inhibition [3]: > 50% | fold change (FC) (Salmonella typhimurium [24]): 0.11 | fold change (FC) (Salmonella typhimurium [25]): 1.14 | fold change (FC) (Salmonella typhimurium [26]): 0.49 | fold change (FC) (Salmonella typhimurium [27]): 0.78 | IC50 at 24 h [28]: > 1 mM | fold change (FC) (Salmonella typhimurium [29]): 0.55 | fold change (FC) (Salmonella typhimurium [30]): 0.97 | fold change (FC) (Salmonella typhimurium [31]): 0.22 | fold change (FC) (Salmonella typhimurium [32]): 0.47

COc1ccc2nc(NC(=O)CN3CCN(Cc4ccc(C(F)(F)F)cc4)CC3)sc2c1
IC50 (Acetylcholinesterase [1]): 274 nM | inhibition [2]: > 50%

COc1ccc(CN2CCN(CC(=O)Nc3nc4cc(OC)c(OC)cc4s3)CC2)cc1
IC50 (Acetylcholinesterase [1]): 252 nM | inhibition [2]: > 50%
